# Diaphorase inh: diaphorase inhibitors and chemical oxidizers, primary screen, counter-screen for diaphorase-coupled primary assays, biochemical, uHTS, resorufin fluorescence. diaphorase resazurin-to-resorufin fluorescence, NADH, 16 min; bacterial (C. kluyveri) enzyme, not human. inhibition, % at 20 µM. 190,000 compounds, 0.69% hits. AID 1217, 2008;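 active = primary screen inhibition at 20 µM above a set limit, cut at about 50% in these data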;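 also: plate controls were DMSO with full reaction for no effect and wells lacking NADH for full effect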
#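 Assay system: diaphorase enzyme from Clostridium kluyveri; Input: enzyme working solution with 0.14 U/mL diaphorase; Timing: 16 min at room temperature; Technique: resorufin fluorescence, excitation 544 nm, emission 590 nm; Benchmarks: positive control minus NADH, DMSO neutral control.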
# ROMK mod: ROMK potassium channel modulators, primary screen, cell-based, thallium flux, MLSMR library. ATP-sensitive inward rectifier potassium channel 1 (Homo sapiens), P48048. Tet-inducible ROMK, thallium flux fluorescence; actives lie on both sides. B-score at 10 µM. 130,000 compounds, 2% hits. AID 1918, 2009;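 active = signal ratio slope over the read window, or its plate-corrected B-score, at least 3 SD from the plate mean, either direction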;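 also: B-score of the F/F0 ratio slope over 7 to 12 s after thallium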
# WT yeast gro inh: growth inhibition of WT strain, primary screen, mitochondrial fusion inhibitor project, WT and mutant strains, chemical genetic; AID 1362, 2008; inhibition, % at 10 µM; 190,000 compounds, 2.1% hits; mitochondrial fusion phenotypic screen; in the data active = inhibition above about 58%; tested in S. cerevisiae
# Cl transport mod: KCC2 cotransporter modulators, thallium flux, primary screen, cell-based, HEK293 KCC2, FluoZin-2 fluorescence, MLSMR; Solute carrier family 12 member 5 (Homo sapiens), Q9H2X9; KCC2 cells, thallium flux FluoZin-2 fluorescence; B-score of Tl+ flux slope (higher = more flux/activation; lower = inhibition) at 10 µM; 190,000 compounds, 2.2% hits;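 active = thallium flux slope and its plate-corrected score both differing from the plate sample mean at a set confidence after two filtering rounds, in either direction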;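 also: slope of fluorescence scaled to starting intensity during 10 to 20 s after thallium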
# L major viab: Leishmania major promastigote growth inhibition, primary screen. Leishmania major promastigotes, resazurin fluorescence viability. inhibition, % at 10 µM. 200,000 compounds, 9% hits; in the data active = inhibition above about 50%;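 also: promastigotes grown with compound for 44 hours at 28 °C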
# Diaph act CS: compounds boosting diaphorase resazurin reduction – biochemical, uHTS, resorufin fluorescence, counter-screen for diaphorase-coupled primary assays, primary screen. 190,000 compounds, 0.005% hits. activation factor at 20 µM. Diaphorase/resazurin coupled assay, 16 min; hits give high values; 1 = vehicle wells, 0 = NADH-free wells. AID 1229, 2008;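 active = diaphorase activity raised at least twofold by the compound at 20 µM; inactive = activation factor below 2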
#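 Material: Clostridium kluyveri diaphorase, purified enzyme; Quantity: enzyme 0.07 U/mL final; Medium: HEPES pH 7.4 buffer with MgCl2 and Tween 20; Dosing: single compound dose of 20 µM, 1% DMSO final; Schedule: 16 min reaction at room temperature; Measured by: red resorufin fluorescence at 544/590 nm excitation/emission.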
# Active calls of the source: *; nt = no result given. The list is not random: actives were taken first. Their share in the collection is about 12%.
SMILES,Diaphorase inh,ROMK mod,WT yeast gro inh,Cl transport mod,L major viab,Diaph act CS
C/C(CC1CC(C)OC1=O)=N\NC(N)=S (stereo not drawn),14.1,0.606,-3.0,0.509,-8.1,0.9
C1CCC(Nc2nc3nonc3nc2N2CCSCC2)C1,-6.1,-0.459,15.1,0.202,7.4,1.1
CCOC(=O)N1CCN(CC(O)c2ccc3c(c2)CCN3)CC1 (stereo not drawn),-5.0,nt,-1.4,-0.113,1.5,1.1
Cc1ccc2cc3cc(C(=O)NCCCN4CCCCCC4)oc3nc2c1,-15.9,nt,11.4,0.0138,96.6*,1.2
Fc1ccc(Nc2nc(N/N=C/c3ccco3)nc(N3CCCCC3)n2)cc1,-2.4,-1.6,82.5*,-0.00877,82.5*,1
COc1ccc(-c2sc(NC(C)=O)nc2-c2ccccc2)cc1,22.6,-0.226,1.4,0.12,65.9*,0.8
Cc1ccc(S(=O)(=O)N(C)C)cc1NC(=O)CN1C(=O)NC2(CCCc3ccccc32)C1=O (stereo not drawn),15.7,0.562,-10.7,1.73,72.2*,0.8
CCN(CC)CCNc1ncnc2c1sc1nc(N3CCCC3)c3c(c12)CC(C)(C)OC3,17.0,-0.672,2.8,-0.154,100.5*,0.8
CCc1nc(SCc2nc3ccccc3[nH]2)c2oc3ccccc3c2n1,20.3,-0.489,74.1*,nt,24.0,0.8
C[N+](C)(C)C(Cc1ccccc1)C(=O)[O-] (stereo not drawn),nt,nt,nt,0.788,nt,nt
Cc1ccc(-c2csc(NC(=O)c3ccc(-c4ccccc4)cc3)n2)o1,21.4,nt,77.5*,nt,17.5,0.8
O=C(CCCOc1ccc(Cl)cc1Cl)N/N=C/c1ccccc1O,0.2,-0.0755,31.4,0.108,44.2,1
O=C(NC1CCCCC1)N1CCC(c2nc(-c3ccc(S(=O)(=O)N4CCCC4)cc3)no2)CC1,13.8,nt,-2.4,nt,75.0*,0.9
COc1ccc(N=C2SC(CC(=O)Nc3ccccc3OC)C(=O)N2Cc2ccco2)cc1 (stereo not drawn),10.4,-1.71,11.8,-1.84,99.2*,0.9
COc1cc(/C=C/C(=O)OCC(=O)NC(=O)NC23CC4CC(CC(C4)C2)C3)ccc1OCC#N,28.7,1.55,20.5,0.437,93.2*,0.7
COc1ccc(F)cc1C(=O)C1CCCN(Cc2cnc(N3CCCC3)s2)C1 (stereo not drawn),10.3,0.258,16.0,nt,8.3,0.9
CC(=O)c1ccc(NC(=O)C(C)OC(=O)COc2ccc(C#N)cc2)cc1 (stereo not drawn),20.9,0.00811,-0.1,-0.175,-7.7,0.8
O=C(Nc1ccc(Cl)c(Cl)c1)c1ccc(Cn2cc(Cl)cn2)cc1,28.1,-0.345,78.3*,-0.0698,23.4,0.7
COc1ccc(CN2CCCC(C(=O)c3ccc(Cl)cc3)C2)cc1Cn1cccn1 (stereo not drawn),7.3,-2.18,30.2,nt,95.9*,0.9
CC1(C)C2CC=C(/C=N/NC(=O)C(N)=O)C1C2 (stereo not drawn),nt,nt,nt,0.871,nt,nt
CCn1c(SCC(=O)c2c[nH]c3ccccc23)nc2cc(S(=O)(=O)N3CCOCC3)ccc21,20.9,0.831,-5.5,0,65.7*,0.8
CC(=O)c1c(C)[nH]c(C(=O)Nc2cccc(S(=O)(=O)N(C)c3ccccc3)c2)c1C,20.9,-2.82,-5.8,-1.35,95.3*,0.8
CCOC(=O)c1c(NC(=S)NC(=O)c2ccc(Cn3cc(Cl)cn3)o2)sc2c1CCCCC2,17.1,nt,-12.3,0.203,-0.8,0.8
Cc1ccc(S(=O)(=O)Nc2cccc3c2CCCC3)cc1,18.2,-1.36,36.7,-0.903,53.6*,0.8
O=C(Cn1[nH]c(=O)c2ccccc2c1=O)NC1CCCCCC1,10.8,0.309,-7.0,-0.385,2.8,0.9
SMILES,Diaphorase inh,ROMK mod,WT yeast gro inh,Cl transport mod,L major viab,Diaph act CS
COc1ccc(OC)c(N=C2C(=O)Nc3ccccc32)c1,12.6,nt,-23.9,0.155,-3.1,0.9
Cc1cccc(C(=O)Nc2ccccc2C(=O)OCc2c(C)noc2C)c1,20.7,0.00551,7.3,-0.868,0.2,0.8
Cc1csc(NC(=O)CSc2nnc3c4ccccc4nc(C(C)(C)C)n23)n1,15.9,nt,-4.9,2,7.8,0.8
COc1cc(/C=N/NC(=O)c2cccc([N+](=O)[O-])c2)ccc1OC(=O)c1ccco1,8.9,-1.42,-0.5,0,2.8,0.9
COc1ccc(-c2noc(CCC(=O)NCCCN3CCC(Cc4ccccc4)CC3)n2)cc1,7.1,nt,15.6,-0.064,100.5*,0.9
CCN1CCc2c(sc(NC(=O)c3ccc(S(=O)(=O)N4CCOCC4)cc3)c2C(=O)OC)C1,-2.3,nt,10.5,-0.089,76.5*,1
CCN(CC)S(=O)(=O)c1cc(NC(=O)C(C)Nc2ccccc2N2CCOCC2)ccc1C (stereo not drawn),15.9,1.14,11.3,0.117,70.6*,0.8
O=C1CN(C(=O)c2cc3ccccc3o2)c2ccccc2N1,10.6,1.93,19.4,0.139,-3.2,0.9
COCCNc1nnc(SCC(=O)Nc2cc(-c3ccccc3)nn2-c2ccccc2)s1,3.3,-1.3,5.2,0.0615,-5.1,1
CCc1nc(N=C(N)N)nc2ccccc12,9.5,0.338,11.5,0.0985,8.0,0.9
COC(=O)CN1C(=S)N(Cc2ccccc2)C(=O)C1CC(=O)Nc1ccc(Br)cc1 (stereo not drawn),28.9,nt,18.2,-0.575,88.3*,0.7
COc1cc2c(cc1OC)-c1nnc(-c3ccco3)n1C1(CCCC1)C2,14.7,-0.908,3.4,-0.00896,57.5*,0.9
COc1ccc(Cn2c(SCc3ccccc3C)nc3cc(OC)c(OC)cc3c2=N)cc1,-29.4,nt,-1.3,-0.972,100.5*,1.3
C/C(N)=C(/C#N)C(=O)COC(=O)CC12CC3CC(CC(C3)C1)C2,20.7,0.719,18.5,nt,96.6*,0.8
CC1Cc2cccc3c(O)c(C(=O)c4nn[nH]n4)c(=O)n1c23 (stereo not drawn),17.9,0.828,18.3,0.588,46.6,0.8
COc1ccccc1NC(=O)CSc1nc2ncccc2[nH]1,20.9,nt,10.1,-0.169,7.4,0.8
COc1ccc(CCNC(=O)c2cccs2)cc1OC,5.7,-0.0698,-3.2,1.49,-9.9,0.9
CN1CCN(S(=O)(=O)c2ccc(N3CCN(C(c4ccccc4)c4ccccc4)CC3)nc2)CC1,13.8,1.21,69.2*,-0.0316,100.0*,0.9
O=C(O)C1C2C=CC(C2)C1C(=O)NCc1cccs1 (stereo not drawn),8.6,0.0192,4.7,0,-3.9,0.9
CCOCC(=O)Nc1cc(C(F)(F)F)ccc1Oc1cccc(Br)c1,17.1,-0.234,66.2*,1.72,8.9,0.8
O=C(c1ccccc1)c1ccc(N2CCNCC2)cc1,3.9,nt,-1.7,nt,75.1*,1
COCCCN1C(=O)c2[nH]nc(-c3ccccc3O)c2C1c1cccc(Cl)c1 (stereo not drawn),20.7,-0.919,-0.2,-1.11,36.0,0.8
O=C(c1cnn2c(C(F)(F)F)cc(-c3ccc4c(c3)OCO4)nc12)N1CCCCC1,10.1,nt,0.1,-0.0843,99.1*,0.9
CC(C)(CN1CCN(Cc2ccccc2)CC1)NS(=O)(=O)c1ccc(Cl)cc1,nt,nt,nt,-2.69,nt,nt

# Compound activity deposited in PubChem by several laboratories.
